The source made the active and inactive calls. The calls are words filed in the database; no cut-off is given here.
Experiments:
Saccharomyces cerevisiae = assay: Toxicity against Saccharomyces cerevisiae by disc diffusion method; format: functional, organism-based
How it was run: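 Antifungal screen by disc diffusion. Dried extract, 50 mg dissolved in 1 mL CH2Cl2; 10 µL applied to each small filter disc under aseptic conditions, solvent left to evaporate overnight. Discs placed on malt extract agar plates inoculated with a lawn of yeast, incubated at 25 °C, and inhibition zones measured.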

Choristoneura fumiferana = assay: Toxicity against Choristoneura fumiferana assessed as reduction in body weight by diet incorporation assay; format: functional, organism-based
How it was run: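 Spruce budworm diet-incorporation bioassay with disease-free larvae. Extract dissolved in CH2Cl2, mixed into synthetic diet at 400 µg/g, solvent evaporated overnight. Ten second-instar larvae per cup, 3 cups per extract, held at 25 °C, 55% RH, 16 h light/day until fifth instar (about 1 week). Each larva weighed and head capsule width measured. ANOVA with Fisher's LSD; rugulosin positive control, CH2Cl2 negative control.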

Hep 3B2 = assay: Cytotoxicity against human Hep3B cells; format: functional, cell-based

In the case of `COc1cc(OC)c(C(=O)O)c(C(C)=O)c1`, the Activity (Saccharomyces cerevisiae) is reported as “Active” and the Activity (Choristoneura fumiferana) is reported as “Active”.
`C[C@@H]1Cc2cccc(O)c2C(=O)O1` was tested, and the Activity (Saccharomyces cerevisiae) was “Active” and the Activity (Choristoneura fumiferana) was “Active”.
`COC(=O)c1ccc(O)c2c1C[C@@H](C)OC2=O` was tested, and the Activity (Saccharomyces cerevisiae) was “Active” and the Activity (Choristoneura fumiferana) was “Active”.
`CCC[C@@H]1Cc2cc(OC)cc(O)c2C(=O)O1` was tested, and the Activity (Saccharomyces cerevisiae) was “Active” and the Activity (Choristoneura fumiferana) was “Active”.
In the case of `COC(=O)c1c(OC)cc(OC)cc1C(C)=O`, the Activity (Saccharomyces cerevisiae) is reported as “Active” and the Activity (Choristoneura fumiferana) is reported as “Active”.
For `COC(=O)c1c(O)c(C)cc2oc3cccc(O)c3c(=O)c12`, the Activity (Saccharomyces cerevisiae) was “Active” and the Activity (Choristoneura fumiferana) was “Active”.
For `OCCc1ccc(O)cc1`, the Activity (Saccharomyces cerevisiae) was “Active”, the Activity (Hep 3B2) was “inactive” and the Activity (Choristoneura fumiferana) was “Active”.
For `C[C@@H]1Cc2c(C=O)ccc(O)c2C(=O)O1`, the Activity (Saccharomyces cerevisiae) was “Active” and the Activity (Choristoneura fumiferana) was “Active”.
`Cc1ccc(O)c2c1C[C@@H](C)OC2=O` was tested, and the Activity (Saccharomyces cerevisiae) was “Active” and the Activity (Choristoneura fumiferana) was “Active”.
For `CCCCC1=C(C)COC1=O`, the Activity (Saccharomyces cerevisiae) was “Active” and the Activity (Choristoneura fumiferana) was “Active”.
For `COc1cc(OC)c2c(c1)C(C)OC2=O` (stereo not drawn), the Activity (Saccharomyces cerevisiae) was “Active” and the Activity (Choristoneura fumiferana) was “Active”.

From ChEMBL document CHEMBL1155892, “Characterization of polyketide metabolites from foliar endophytes of Picea glauca” (J Nat Prod, 2008)
